In PMC6315097 (The Korean Journal of Physiology & Pharmacology : Official …, 2018):

What was measured:
male C57BL/6 mice [1] = assay: Total GLP-1 in plasma after glucose loading in normoglycemic mice; format: in vivo; conditions: 30 min after glucose loading
Outline: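 Fasted (16 h) 8-week-old male C57BL/6 mice, 7 per group, dosed orally with test compound or vehicle 30 min before a 2 g/kg glucose load. Plasma collected from the subclavian vein 30 min after loading. Total GLP-1 measured by multispecies ELISA. One-way ANOVA with Dunnett's test versus vehicle.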

male C57BL/6 mice [2] = assay: Oral glucose tolerance test in normoglycemic mice; format: in vivo
Outline: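 Male C57BL/6 mice, 8 weeks old, fasted 16 h. Test compound given orally 30 min before a glucose load of 2 g/kg (10 ml/kg). Tail-nick blood glucose read by glucose strip before loading and at 0, 15, 30, 60 and 120 min after. Glucose AUC0–120min calculated by the trapezoidal rule. n=6; mean±S.E.M.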

db/db mice = assay: 4-week repeated administration in db/db mice; format: in vivo; conditions: 4-week repeated oral dosing
Outline: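 Male db/db mice, 8 weeks old, 7 per group, allocated by HbA1c and blood glucose after a 16 h fast. Test compound given orally once daily for 28 days. HbA1c measured from tail-vein blood on days 0 and 28. Blood glucose checked twice weekly. Body weight taken daily. OGTT on day 29, 24 h after the last dose: glucose 2 g/kg, samples at −60, 0, 15, 30, 60 and 120 min. Mean±S.E.M.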

mice = conditions: cited from earlier work
human SGLT2 = target: T1, human SGLT2 (Homo sapiens, UniProt P31639); assay: [14C]-AMG uptake inhibition in HEK293 cells stably expressing human SGLT2; format: cell-based; conditions: human SGLT2 vs human SGLT1, in vitro
T1 sequence (P31639 1-672): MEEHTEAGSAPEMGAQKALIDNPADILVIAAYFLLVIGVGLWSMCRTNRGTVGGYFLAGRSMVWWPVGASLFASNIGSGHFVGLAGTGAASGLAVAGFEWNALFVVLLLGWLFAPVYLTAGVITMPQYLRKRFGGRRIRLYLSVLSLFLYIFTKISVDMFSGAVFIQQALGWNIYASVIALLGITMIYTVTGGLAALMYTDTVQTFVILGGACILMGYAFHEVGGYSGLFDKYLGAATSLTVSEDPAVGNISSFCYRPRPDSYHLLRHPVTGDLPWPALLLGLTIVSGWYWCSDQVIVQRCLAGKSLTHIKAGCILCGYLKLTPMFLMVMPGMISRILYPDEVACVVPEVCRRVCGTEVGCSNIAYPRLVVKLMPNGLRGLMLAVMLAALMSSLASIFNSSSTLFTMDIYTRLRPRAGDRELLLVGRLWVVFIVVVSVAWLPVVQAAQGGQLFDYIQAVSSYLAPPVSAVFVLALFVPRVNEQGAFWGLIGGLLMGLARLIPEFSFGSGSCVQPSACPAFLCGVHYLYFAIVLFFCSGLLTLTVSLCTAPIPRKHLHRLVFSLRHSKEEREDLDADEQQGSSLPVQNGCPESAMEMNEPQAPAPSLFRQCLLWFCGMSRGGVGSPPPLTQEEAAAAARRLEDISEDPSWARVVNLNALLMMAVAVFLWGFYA

male C57BL/6 mice [3] = assay: Urinary glucose excretion over 24 h in normoglycemic mice; format: in vivo; conditions: single oral dose 3 mg/kg with 2 g/kg glucose, 24 h urine
Outline: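 Male C57BL/6 mice, 8 weeks old, 3 per group, allocated by body weight and fasted overnight. […] Urine collected in metabolism cages over 24 h. Urine volume and glucose measured by clinical chemistry analyser and normalised to body weight.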

[4] = Pharmacokinetic profiles in male C57BL/6 mice; format: in vivo; conditions: for AUC(0-t): AUC0-24hr
[5] = single oral 1 mg/kg 30 min before glucose 2 g/kg
[6] = male, C57BL/6, mouse, plasma, po
[7] = male, C57BL/6, mouse, plasma, po, 0.3 mg/kg, mice
[8] = male, C57BL/6, mouse, plasma, po, 1 mg/kg, mice

Row | Structure (SMILES) | Total GLP-1 in plasma (male C57BL/6 mice [1]; single oral 1 mg/kg) [pM] | effect on blood glucose increases during OGTT (male C57BL/6 mice [2]; [5]) | change in body weight compared to vehicle-treated db/db mice (db/db mice) | reduction of glucose reabsorption (mice; SGLT1 and SGLT2 double-knockout mice) [%] | inhibition of glucose reabsorption (mice; wild-type mice) [%] | selectivity for SGLT2 over SGLT1 (human SGLT2) [fold] | Total GLP-1 in plasma (male C57BL/6 mice [1]; single oral 0.3 mg/kg) [pM] | Total GLP-1 in plasma (male C57BL/6 mice [1]; single oral 3 mg/kg, 3 mg/kg) [pM] | area under the curve (AUC) of glucose tolerance, OGTT 120 min (male C57BL/6 mice [2]; single oral 0.3 mg/kg 30 min before glucose 2 g/kg) [mg·h/dL] | area under the curve (AUC) of glucose tolerance, OGTT 120 min (male C57BL/6 mice [2]; [5]) [mg·h/dL] | area under the curve (AUC) of glucose tolerance, OGTT 120 min (male C57BL/6 mice [2]; single oral 3 mg/kg 30 min before glucose 2 g/kg) [mg·h/dL] | Urinary glucose excretion (male C57BL/6 mice [3]) [mg/g body weight] | Tmax [4, 6] [h] | half-life [4, 6] [h] | AUC(0-t) [4, 7] [ng·h/mL] | Cmax [4, 7] [ng/mL] | AUC(0-t) [4, 8] [ng·h/mL] | Cmax [4, 8] [ng/mL] | AUC(0-t) ([4]; male, C57BL/6, mouse, plasma, po, 3 mg/kg, mice) [ng·h/mL] | maximum plasma level ([4]; mice, single oral dose 0.1 mg/kg) [ng/mL]
1 | CCOc1ccc(Cc2cc([C@@H]3O[C@H](CO)[C@@H](O)[C@H](O)[C@H]3O)ccc2Cl)cc1 [Dapagliflozin, (1S)-1,5-anhydro-1-C-{4-chloro-3-[(4-ethoxyphenyl)methyl]phenyl}-D-glucitol, reference compound] | 15.5 ± 5.7 | decreased blood glucose increases during OGTT | did not induce a significant change in body weight | – | – | – | – | – | – | – | – | – | – | – | – | – | – | – | – | –
2 | OC[C@H]1O[C@@H](c2ccc(Cl)c(Cc3ccc(O[C@H]4CCOC4)cc3)c2)[C@H](O)[C@@H](O)[C@@H]1O [Empagliflozin] | – | – | – | 100 | 56 | – | – | – | – | – | – | – | – | – | – | – | – | – | – | –
3 | CCc1ccc(Cc2cc([C@@H]3O[C@H](CO)[C@@H](O)[C@H](O)[C@H]3O)cc3c2CCC3)cc1 [HM41322, (2S,3R,4R,5S,6R)-2-[7-(4-ethylbenzyl)-2,3-dihydro-1H-inden-5-yl]-6-(hydroxymethyl)tetrahydro-2H-pyran-3,4,5-triol] | 18.0 ± 5.0 | – | did not induce a significant change in body weight | – | – | 10 | 15.0 ± 6.6 | 34.2 ± 9.7 | 303.3 ± 60.17 | 228.5 ± 16.96 | 170.7 ± 13.14 | 19.32±1.16 | 0.5 | 3.1 | 473 | 142 | 1300 | 439 | 5460 | 142
